Laboratory results published in ChEMBL document CHEMBL2321654, “Design, modification and 3D QSAR studies of novel naphthalin-containing pyrazoline derivatives with/without thiourea skeleton as anticancer agents” (Bioorg Med Chem, 2013).
Calls of active or inactive are those of the source. The rule behind the calls is not given here.

Key:
[1] = tested on: MCF7; assay: Antiproliferative activity against human MCF7 cells after 24 hrs by MTT assay; assay type: functional; details: MCF7, 24 h
Procedure, shortened: (§1)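 MCF-7 and A549 cells grown in DMEM/10% FBS, 5% CO2, 37 °C; seeded at 1000 cells/well and left 24 h to reattach. Compound stocks 20 mM in DMSO, diluted in medium; 3-fold serial dilutions gave final […]. Exposure 24 h at 37 °C, then MTT read-out at 590 nm. GI50 calculated from absorbance.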

[2] = tested on: A549; assay: Antiproliferative activity against human A549 cells after 24 hrs by MTT assay; assay type: functional; details: A549, 24 h; procedure, shortened: as §1
[3] = target: T1, Epidermal growth factor receptor (Homo sapiens, UniProt P00533); assay: Inhibition of recombinant EGFR cytoplasmic domain (645 to 1186) (unknown origin) autophosphorylation after 1 hr
[4] = target: Receptor tyrosine-protein kinase erbB-2 (Homo sapiens, UniProt P04626); assay: Inhibition of human recombinant HER-2 cytoplasmic domain (676 to 1245) autophosphorylation after 1 hr
Procedure, shortened: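 His6-tagged HER-2 expressed in Sf-9 cells (3-day infection), purified by Ni-NTA at 4 °C. Enzyme (12.5 ng) preincubated with compound 10 min at room temperature, then 0.1 mM ATP-50 mM MgCl2 with MnCl2, Na3VO4 and DTT buffer added for 1 h. Autophosphorylation read by europium anti-phosphotyrosine DELFIA time-resolved fluorescence (ex 340/em 615 nm). Controls with and without ATP-MgCl2; triplicate.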

[5] = target: Focal adhesion kinase 1 (Homo sapiens, UniProt Q05397); assay: Inhibition of human-recombinant full-length FAK after 4 hrs by kinase-Glo-luminescence assay
Procedure, shortened: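 Full-length recombinant human FAK incubated with ATP and substrate in kinase buffer, with or without compound, for 4 h at room temperature. Final drug concentrations 100, 30, 10 and 3 µg/mL. Remaining ATP measured by Kinase-Glo luminescence.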

[6] = target: Vascular endothelial growth factor receptor 2 (Homo sapiens, UniProt P35968); assay: Inhibition of VEGFR-2 (unknown origin) using gastrin as substrate after 1 hr by fluorescence assay
Procedure, shortened: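 Phosphorylated or nonphosphorylated VEGFR-2 kinase domain, 5 nM, incubated with compound (10-point titration, 4 to 0.1 µM) and 1 µM gastrin substrate in Tris-HCl pH 7.5 with MgCl2, NaCl, EGTA, DTT, orthovanadate and BSA, 30 min at 25 °C. ATP then added to 11.8 µM final for 60 min at room temperature. Eu-anti-phosphotyrosine time-resolved fluorescence read at 665 nm; triplicate.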

[7] = target: T1, Epidermal growth factor receptor; details: A549, 0.02 to 0.32 uM
[8] = target: T1, Epidermal growth factor receptor; details: A549, 0.02 to 0.32 uM; remark: listed apart in the source
[9] = target: Receptor tyrosine-protein kinase erbB-3 (Homo sapiens, UniProt P21860); assay: Inhibition of human recombinant HER-3 cytoplasmic domain (665 to 1339) autophosphorylation after 1 hr
Procedure, shortened: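 HER-3 cytoplasmic domain (aa 665–1339) from 1.8 Kb human cDNA. Assayed by the same DELFIA autophosphorylation procedure as EGFR/HER-2: compound preincubated with enzyme, ATP-MgCl2 for 1 h, europium anti-phosphotyrosine time-resolved fluorescence read-out.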

Sequence of Vascular endothelial growth factor receptor 2 (P35968 whole entry, the tested form may be a part): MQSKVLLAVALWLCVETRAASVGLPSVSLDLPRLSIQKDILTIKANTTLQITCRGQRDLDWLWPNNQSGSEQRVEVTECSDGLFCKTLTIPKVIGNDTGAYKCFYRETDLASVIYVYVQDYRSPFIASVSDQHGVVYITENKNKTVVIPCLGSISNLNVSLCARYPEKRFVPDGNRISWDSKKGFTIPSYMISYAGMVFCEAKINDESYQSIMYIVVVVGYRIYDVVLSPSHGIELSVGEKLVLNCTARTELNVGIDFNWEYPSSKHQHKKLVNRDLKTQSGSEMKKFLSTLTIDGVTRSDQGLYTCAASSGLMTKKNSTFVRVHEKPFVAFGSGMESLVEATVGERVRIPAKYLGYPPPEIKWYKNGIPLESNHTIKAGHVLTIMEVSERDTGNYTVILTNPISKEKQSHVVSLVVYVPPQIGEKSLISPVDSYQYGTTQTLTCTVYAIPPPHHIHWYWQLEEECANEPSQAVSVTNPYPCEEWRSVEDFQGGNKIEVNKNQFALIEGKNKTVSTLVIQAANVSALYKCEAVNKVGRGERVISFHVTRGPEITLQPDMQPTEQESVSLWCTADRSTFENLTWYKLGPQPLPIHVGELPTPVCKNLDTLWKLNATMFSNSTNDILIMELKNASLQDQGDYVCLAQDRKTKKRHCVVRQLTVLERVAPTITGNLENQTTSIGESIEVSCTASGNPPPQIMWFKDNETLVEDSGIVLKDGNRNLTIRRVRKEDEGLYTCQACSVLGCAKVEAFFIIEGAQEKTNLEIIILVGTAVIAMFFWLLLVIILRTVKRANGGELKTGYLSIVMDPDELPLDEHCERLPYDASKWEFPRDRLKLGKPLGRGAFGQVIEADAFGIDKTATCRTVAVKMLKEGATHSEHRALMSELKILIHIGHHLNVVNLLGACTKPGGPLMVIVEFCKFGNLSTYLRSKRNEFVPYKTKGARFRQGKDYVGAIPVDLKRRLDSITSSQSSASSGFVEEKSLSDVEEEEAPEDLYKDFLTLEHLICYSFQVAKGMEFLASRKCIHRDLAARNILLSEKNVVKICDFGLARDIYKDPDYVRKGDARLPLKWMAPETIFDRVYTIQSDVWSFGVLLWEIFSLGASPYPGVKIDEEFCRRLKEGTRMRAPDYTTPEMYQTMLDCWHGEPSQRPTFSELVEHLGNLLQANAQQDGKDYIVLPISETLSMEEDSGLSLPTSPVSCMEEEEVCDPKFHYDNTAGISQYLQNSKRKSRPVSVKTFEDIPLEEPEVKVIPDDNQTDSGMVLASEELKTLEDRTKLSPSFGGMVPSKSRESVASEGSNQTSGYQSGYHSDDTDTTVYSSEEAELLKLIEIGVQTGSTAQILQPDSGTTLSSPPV
Sequence of Receptor tyrosine-protein kinase erbB-3 (P21860 whole entry, the tested form may be a part): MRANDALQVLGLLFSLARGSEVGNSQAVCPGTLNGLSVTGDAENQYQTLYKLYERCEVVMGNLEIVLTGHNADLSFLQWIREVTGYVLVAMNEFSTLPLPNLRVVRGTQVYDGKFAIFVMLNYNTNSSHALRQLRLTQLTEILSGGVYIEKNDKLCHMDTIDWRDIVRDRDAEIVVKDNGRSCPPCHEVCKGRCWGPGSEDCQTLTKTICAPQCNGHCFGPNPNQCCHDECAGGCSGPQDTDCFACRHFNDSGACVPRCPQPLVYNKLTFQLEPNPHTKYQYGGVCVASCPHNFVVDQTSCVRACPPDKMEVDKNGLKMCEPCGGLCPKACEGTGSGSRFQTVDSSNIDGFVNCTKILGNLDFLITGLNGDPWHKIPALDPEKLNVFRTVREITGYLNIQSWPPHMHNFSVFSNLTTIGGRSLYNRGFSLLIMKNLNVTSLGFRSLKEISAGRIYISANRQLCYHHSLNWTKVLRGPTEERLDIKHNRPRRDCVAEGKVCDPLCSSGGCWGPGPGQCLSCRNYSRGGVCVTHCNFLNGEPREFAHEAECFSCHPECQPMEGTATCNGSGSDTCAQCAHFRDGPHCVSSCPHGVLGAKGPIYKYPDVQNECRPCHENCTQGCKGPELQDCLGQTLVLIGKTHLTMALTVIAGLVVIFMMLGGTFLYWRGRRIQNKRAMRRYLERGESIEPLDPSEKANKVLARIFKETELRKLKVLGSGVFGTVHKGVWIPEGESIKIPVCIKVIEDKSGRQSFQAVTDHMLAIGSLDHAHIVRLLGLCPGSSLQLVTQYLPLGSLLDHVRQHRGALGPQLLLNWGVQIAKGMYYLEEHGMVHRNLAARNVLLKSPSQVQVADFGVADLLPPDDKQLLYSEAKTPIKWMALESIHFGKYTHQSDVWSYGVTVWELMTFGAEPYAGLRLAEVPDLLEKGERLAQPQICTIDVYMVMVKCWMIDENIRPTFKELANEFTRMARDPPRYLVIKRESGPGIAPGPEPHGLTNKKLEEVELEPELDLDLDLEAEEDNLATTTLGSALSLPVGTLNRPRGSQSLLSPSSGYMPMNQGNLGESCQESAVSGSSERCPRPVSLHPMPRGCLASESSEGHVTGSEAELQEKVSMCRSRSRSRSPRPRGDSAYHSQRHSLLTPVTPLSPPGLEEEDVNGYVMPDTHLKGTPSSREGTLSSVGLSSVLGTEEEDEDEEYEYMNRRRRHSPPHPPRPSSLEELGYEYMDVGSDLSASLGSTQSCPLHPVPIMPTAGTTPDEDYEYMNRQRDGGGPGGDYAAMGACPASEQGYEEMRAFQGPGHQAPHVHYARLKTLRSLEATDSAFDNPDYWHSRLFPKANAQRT
Sequence of Focal adhesion kinase 1 (Q05397 whole entry): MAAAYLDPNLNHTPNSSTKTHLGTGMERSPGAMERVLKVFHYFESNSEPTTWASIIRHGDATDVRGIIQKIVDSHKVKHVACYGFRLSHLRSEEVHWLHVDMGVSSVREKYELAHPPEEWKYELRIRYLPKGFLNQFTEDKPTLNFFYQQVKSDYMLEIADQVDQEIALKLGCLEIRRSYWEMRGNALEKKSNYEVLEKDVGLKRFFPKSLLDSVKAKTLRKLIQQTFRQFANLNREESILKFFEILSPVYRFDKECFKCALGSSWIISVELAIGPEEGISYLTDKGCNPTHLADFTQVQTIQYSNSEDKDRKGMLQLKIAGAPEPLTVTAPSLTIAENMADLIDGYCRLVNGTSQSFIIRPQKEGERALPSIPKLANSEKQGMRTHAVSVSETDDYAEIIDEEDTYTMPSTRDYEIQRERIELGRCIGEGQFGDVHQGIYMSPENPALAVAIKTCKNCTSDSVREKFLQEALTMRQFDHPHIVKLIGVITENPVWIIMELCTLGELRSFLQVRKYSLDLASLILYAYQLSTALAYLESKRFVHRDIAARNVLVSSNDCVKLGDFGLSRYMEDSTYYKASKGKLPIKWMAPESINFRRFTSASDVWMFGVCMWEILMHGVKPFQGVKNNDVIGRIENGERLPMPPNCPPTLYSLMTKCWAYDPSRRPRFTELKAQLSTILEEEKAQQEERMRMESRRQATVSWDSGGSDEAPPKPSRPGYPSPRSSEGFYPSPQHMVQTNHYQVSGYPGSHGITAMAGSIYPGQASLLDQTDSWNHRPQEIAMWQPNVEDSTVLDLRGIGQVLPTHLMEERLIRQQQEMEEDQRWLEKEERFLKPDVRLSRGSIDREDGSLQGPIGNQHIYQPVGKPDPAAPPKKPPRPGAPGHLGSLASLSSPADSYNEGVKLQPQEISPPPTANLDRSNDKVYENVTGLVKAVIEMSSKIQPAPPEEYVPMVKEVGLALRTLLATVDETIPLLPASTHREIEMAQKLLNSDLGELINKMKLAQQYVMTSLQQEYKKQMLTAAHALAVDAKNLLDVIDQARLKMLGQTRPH
Sequence of Receptor tyrosine-protein kinase erbB-2 (P04626 whole entry, the tested form may be a part): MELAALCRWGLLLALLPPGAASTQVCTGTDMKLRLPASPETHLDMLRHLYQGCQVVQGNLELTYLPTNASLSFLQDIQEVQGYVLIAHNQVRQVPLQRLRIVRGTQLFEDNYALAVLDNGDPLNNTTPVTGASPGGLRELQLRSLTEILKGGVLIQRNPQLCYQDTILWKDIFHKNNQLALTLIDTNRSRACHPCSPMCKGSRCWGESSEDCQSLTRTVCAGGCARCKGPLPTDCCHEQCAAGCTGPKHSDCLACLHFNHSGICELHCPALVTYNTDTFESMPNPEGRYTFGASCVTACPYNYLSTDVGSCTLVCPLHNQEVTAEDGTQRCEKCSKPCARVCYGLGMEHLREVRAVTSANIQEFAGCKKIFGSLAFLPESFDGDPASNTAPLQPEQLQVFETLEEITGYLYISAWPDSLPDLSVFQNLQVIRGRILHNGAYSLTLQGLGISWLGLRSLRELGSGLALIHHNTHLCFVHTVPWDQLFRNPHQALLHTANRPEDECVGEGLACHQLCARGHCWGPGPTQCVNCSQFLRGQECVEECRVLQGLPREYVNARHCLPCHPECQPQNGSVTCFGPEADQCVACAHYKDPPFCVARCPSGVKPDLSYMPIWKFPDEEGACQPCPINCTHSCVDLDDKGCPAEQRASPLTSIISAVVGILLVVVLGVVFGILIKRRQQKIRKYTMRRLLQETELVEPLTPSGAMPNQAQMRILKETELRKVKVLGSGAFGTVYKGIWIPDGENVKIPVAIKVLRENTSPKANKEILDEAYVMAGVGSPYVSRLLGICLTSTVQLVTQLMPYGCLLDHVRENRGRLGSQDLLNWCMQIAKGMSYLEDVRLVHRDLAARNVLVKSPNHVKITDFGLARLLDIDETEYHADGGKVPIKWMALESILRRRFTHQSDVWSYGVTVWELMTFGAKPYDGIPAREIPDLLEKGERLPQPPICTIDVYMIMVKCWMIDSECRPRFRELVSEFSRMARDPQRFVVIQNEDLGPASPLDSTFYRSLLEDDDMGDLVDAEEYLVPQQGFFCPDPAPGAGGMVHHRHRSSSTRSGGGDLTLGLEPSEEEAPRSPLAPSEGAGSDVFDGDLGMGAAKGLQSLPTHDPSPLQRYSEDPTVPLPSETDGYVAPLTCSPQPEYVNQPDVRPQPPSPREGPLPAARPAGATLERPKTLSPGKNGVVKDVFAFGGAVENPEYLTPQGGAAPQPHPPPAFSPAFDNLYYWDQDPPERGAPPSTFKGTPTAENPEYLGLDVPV

Row | GI50 [1] [nM] | GI50 [2] [nM] | IC50 [3] [nM] | IC50 [4] [nM] | IC50 [5] [nM] | IC50 [6] [nM] | inhibition [7] | inhibition [8] | IC50 [9] [nM] | SMILES
1 | 1030 | 250 | 490 | 2320 |  |  |  |  |  | Brc1ccc(C2=NN(c3ccccc3)C(c3cccc4ccccc34)C2)cc1 (configuration not stated)
2 | 11200 | 380 |  | 5460 |  |  |  |  |  | NC(=S)N1N=C(c2ccc(Cl)cc2)CC1c1cccc2ccccc12 (configuration not stated)
3 | 80 | 30 |  |  |  |  |  |  |  | C#Cc1cccc(Nc2ncnc3cc(OCCOC)c(OCCOC)cc23)c1 [ERLOTINIB]
4 | 27600 | 33500 |  | 6580 |  |  |  |  |  | NC(=S)N1N=C(c2ccc(Cl)c(Cl)c2)CC1c1ccc(O)cc1 (configuration not stated)
5 | 880 | 4180 | 3280 | 1750 |  |  |  |  |  | NC(=S)N1N=C(c2ccc(F)cc2)CC1c1ccc2ccccc2c1 (configuration not stated)
6 | 480 | 360 | 710 | 1280 |  |  |  |  |  | Brc1ccc(C2=NN(c3ccccc3)C(c3ccc4ccccc4c3)C2)cc1 (configuration not stated)
7 | > 50000 | 49100 | 5680 | 9150 |  |  |  |  |  | NC(=S)N1N=C(c2ccc(Br)cc2)CC1c1cccc2ccccc12 (configuration not stated)
8 | 810 | 200 | 140 | 1980 |  |  |  |  |  | Clc1ccc(C2=NN(c3ccccc3)C(c3cccc4ccccc34)C2)cc1Cl (configuration not stated)
9 | 2680 | 490 | 1070 | 3590 |  |  |  |  |  | Fc1ccc(C2=NN(c3ccccc3)C(c3cccc4ccccc34)C2)cc1 (configuration not stated)
10 | 2120 | 460 | 1040 | 3280 |  |  |  |  |  | COc1ccc(C2=NN(C(N)=S)C(c3ccc4ccccc4c3)C2)cc1 (configuration not stated)
11 | 390 | 110 | 50 | 1020 | 6200 | 1830 | Active | Active | 35900 | Clc1ccc(C2=NN(c3ccccc3)C(c3ccc4ccccc4c3)C2)cc1Cl (configuration not stated)
12 | 530 | 160 | 110 | 1460 |  |  |  |  |  | Clc1ccc(C2=NN(c3ccccc3)C(c3ccc4ccccc4c3)C2)cc1 (configuration not stated)
13 | 730 | 220 | 240 | 1890 |  |  |  |  |  | c1ccc(C2=NN(c3ccccc3)C(c3ccc4ccccc4c3)C2)cc1 (configuration not stated)
14 | 550 | 160 |  | 1450 |  |  |  |  |  | COc1ccc(C2=NN(c3ccccc3)C(c3ccc4ccccc4c3)C2)cc1 (configuration not stated)
15 | 3790 | 340 |  | 2770 |  |  |  |  |  | COc1ccc(C2CC(c3ccc(C)c(C)c3)=NN2C(N)=S)cc1 (configuration not stated)
16 | 33100 | 180 | 210 | 6840 |  |  |  |  |  | NC(=S)N1N=C(c2ccc(Cl)c(Cl)c2)CC1c1cccc2ccccc12 (configuration not stated)

Row | GI50 [1] [nM] | GI50 [2] [nM] | IC50 [3] [nM] | IC50 [4] [nM] | IC50 [5] [nM] | IC50 [6] [nM] | inhibition [7] | inhibition [8] | IC50 [9] [nM] | SMILES
17 | 44500 | 1440 | 2230 | 7240 |  |  |  |  |  | NC(=S)N1N=C(c2ccccc2)CC1c1cccc2ccccc12 (configuration not stated)
18 | 390 | 270 | 520 | 1040 | 28700 | 2100 |  |  | 63200 | Cc1ccc(C2=NN(C(N)=S)C(c3ccc4ccccc4c3)C2)cc1 (configuration not stated)
19 | 4180 | 170 | 160 | 4180 | 13600 | 4100 |  |  | 55600 | COc1ccc(C2=NN(C(N)=S)C(c3cccc4ccccc34)C2)cc1 (configuration not stated)
20 | 850 | 230 | 300 | 2010 |  |  |  |  |  | Fc1ccc(C2=NN(c3ccccc3)C(c3ccc4ccccc4c3)C2)cc1 (configuration not stated)
21 | 390 | 130 | 60 | 1130 | 11500 | 1560 |  |  | 45300 | Cc1ccc(C2=NN(c3ccccc3)C(c3ccc4ccccc4c3)C2)cc1 (configuration not stated)
22 | 440 | 230 | 350 | 1210 |  |  |  |  |  | NC(=S)N1N=C(c2ccc(Br)cc2)CC1c1ccc2ccccc2c1 (configuration not stated)
23 | 1820 | 330 | 680 | 3070 |  |  |  |  |  | Clc1ccc(C2=NN(c3ccccc3)C(c3cccc4ccccc34)C2)cc1 (configuration not stated)
24 | > 50000 | > 50000 | 8250 | 10600 |  |  |  |  |  | NC(=S)N1N=C(c2ccc(F)cc2)CC1c1cccc2ccccc12 (configuration not stated)
25 | 1710 | 160 | 100 | 3010 | 10300 | 3400 |  |  | 40200 | COc1ccc(C2=NN(c3ccccc3)C(c3cccc4ccccc34)C2)cc1 (configuration not stated)
26 | 350 | 310 | 660 | 880 | 9900 | 3200 |  |  | 51700 | NC(=S)N1N=C(c2ccc(Cl)c(Cl)c2)CC1c1ccc2ccccc2c1 (configuration not stated)
27 | 740 | 190 | 200 | 1910 |  |  |  |  |  | Cc1ccc(C2=NN(c3ccccc3)C(c3cccc4ccccc34)C2)cc1 (configuration not stated)
28 | 13800 | 3210 | 3010 | 5690 |  |  |  |  |  | NC(=S)N1N=C(c2ccccc2)CC1c1ccc2ccccc2c1 (configuration not stated)
29 | 29100 | 1210 | 2060 | 6680 |  |  |  |  |  | Cc1ccc(C2=NN(C(N)=S)C(c3cccc4ccccc34)C2)cc1 (configuration not stated)
30 | 3290 | 1980 | 2520 | 3830 |  |  |  |  |  | c1ccc(C2=NN(c3ccccc3)C(c3cccc4ccccc34)C2)cc1 (configuration not stated)
31 | 3310 | 260 |  | 3870 |  |  |  |  |  | NC(=S)N1N=C(c2ccc(Cl)cc2)CC1c1ccc2ccccc2c1 (configuration not stated)
